According to the EternaBench riboswitch data:

System: MS2 coat protein
Assay: apparent Kd, MS2 coat protein; higher = weaker binding; RNA-MaP array; FMN 200 µM where present
How it was run: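 Stalled E. coli RNA polymerase transcribed each design on Illumina sequencing-chip clusters. The clusters were titrated with SNAP-549-labelled MS2 coat protein, starting at 0.7 or 1.5 nM and doubling up to 3 µM, first without ligand and then with constant ligand, in 100 mM Tris-HCl pH 7.5, 80 mM KCl, 4 mM MgCl2, BSA, DTT, yeast tRNA and Tween-20. Green signal was normalised to red-channel RNA signal and to the control-cluster median Fmax. The apparent Kd is the median of filtered binding-curve fits made for each cluster.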

[1] = designed as: OFF switch for flavin mononucleotide, no ligand
[2] = ligand present: flavin mononucleotide, designed as: OFF switch for flavin mononucleotide
[3] = designed as: ON switch for flavin mononucleotide, no ligand
[4] = ligand present: flavin mononucleotide, designed as: ON switch for flavin mononucleotide

Row | Sequence | apparent Kd [1] | apparent Kd [2] | apparent Kd [3] | apparent Kd [4]
1 | GAAGAUGGUGAGGAUAUCAUUAACCACAUCGGAUGAGAAGGUACCACAUGAGGAUCACCCAUGUACAUAUUACU | 22.4 nM | 22.9 nM | – | –
2 | GUAGAGUAAGGAUAUAGUGAAUAGGAUAGAAUGGUUAGAAACUAGAAGGUACAUGAGGAUCACCCAUGUAAUGU | 23.6 nM | 21.2 nM | – | –
3 | UGAAAUCAUGUAGGAUAUGCAUGGCGAAGCUACGCAGAAGGACAUGAGGAUCACCCAUGUUAUAGCUACCCAGUUAGGUGGCAA | 145 nM | 157 nM | – | –
4 | AUCUUGUCAGGAUAUGACUACAUAAAAAAAAAAAAAUGUAGUCAGAAGGGACAUGAGGAUCACCCAUGUACUAA | 34.9 nM | 54.1 nM | – | –
5 | AAUUUCAGAUGAGGAUAUUGACAUGAGGAUCACCCAUGUAUUUGGGAAUGUUUACUGAAUUCUUACAAGAAGGUAUACGAACUU | 237 nM | 164 nM | – | –
6 | AAAACAUGAGGAUCACCCAUGUAAAGAUCGGUUGAUGAAAGUGAGGAUAUACAAAAUUUUAUGGAGUAGAAGGCACUGGGUUGA | – | – | 67.4 nM | 47.7 nM
7 | AAAAAGUGAGGAUAUCGGAAAAAAAAAAAAAAAAAAAAAAACGAGAAGGCACAUGAGGAUCACCCAUGUAAAAA | 42.3 nM | 33.6 nM | – | –
8 | CGCACUAUACAUGAGGAUCACCCAUGUUAAUAUGAGAUAGUCAGAAGGCAUUGUUUGAGAAAUUAUGAGGAUAUGAAUAGUGCG | – | – | 100 nM | 23.7 nM
9 | UGGUACAUGAGGAUCACCCAUGUAAGAGCCCUCAUGCGAUGUAGAAGGUUAAUGCGUGUAGUGCUAAAGGAUAUACAUGAGUUU | 82.3 nM | 71.2 nM | – | –
10 | GUAACAUGAGGAUCACCCAUGUAUAGAACACUCAAUAGAUUUGAGGAUAUAGUGGAAUUUACACACUAGAAGGCAGUGGGUGCA | – | – | 181 nM | 253 nM
11 | AUCAGCUCGUCAGGAUAUACGUCACUGCGUCAGCAGUGUGGUAAGAACACAUGAGGAUCACCCAUGUAGAAGGGACGAGCUGAU | 6.31 nM | 7.81 nM | – | –
12 | UAUUAGUAAGGAUAUCUCGUCAUGGAGGAAACUCCAUGACGAGAGAAGGUACAUGAGGAUCACCCAUGUCUAUU | 16.1 nM | 18.3 nM | – | –
13 | UUAUUAUAUGUAGGAUAUGCAUAUUAUUAUUAUGCAGAAGGACAUGAGGAUCACCCAUGUAUAUUAUUAUUAUAUAUUGUAUAU | 27.8 nM | 43.2 nM | – | –
14 | GUAUAUAUUACAUGAGGAUCACCCAUGUCAGAACGGGUAAUCAGAAGGUAGUAUUAGAGAAAGAUUAAGGAUAUGAUUAUAUAC | – | – | 231 nM | 81.1 nM
15 | UUUGCAUUCCGAGGAUAUUCUUUUAUUGUCUUCACAUGAGGAUCACCCAUGUGGCGCUUGCGCCGGGAGAAGGCGGUUUGCUUU | – | – | 23.9 nM | 24.5 nM
16 | CAAAAGCUAGGAUAUACGUCAAAGGGCCCGAUCGCUCUCGGACAUGAGGAUCACCCAUGUAGAAGGAGCGCACU | 14.4 nM | 16.8 nM | – | –
17 | GCAUCACAUGAGGAUCACCCAUGUCUUCGGAGUCGAGGAUAUGGUCACUGUAAACAGUGGCCAGAAGGCGAGGUGC | – | – | 67.6 nM | 38.3 nM
18 | UUUCUCGGCGAGAAGGGAGUACAUGAGGAUCACCCAUGUGGUCCAUGGAGCUCAGGAUAUCGCGAGGUCGAUGUCGACGGAGUA | 127 nM | 231 nM | – | –
19 | UACAUGAGGAUCACCCAUGUUUUGUCGUGUAUGGUAUUUAUCUAGGAUAUCAAUUUGUAUAUUUAUGAGAAGGAGAAUAUUAAU | 34.5 nM | 39.6 nM | – | –
20 | CUCAUGUGAGGAUAUCAGUAGUAAAAAAAUAAAAUUACUACUGAGAAGGCACAUGAGGAUCACCCAUGUACCUU | 70.7 nM | 72 nM | – | –
21 | GAUGGCGUCCAAGGAUAUCCUGACCGUUAACAUGAGGAUCACCCAUGUUGCCUAAAGGCGGCAUAGGAGAAGGUGGUACUCUGA | – | – | 111 nM | 155 nM

Row | Sequence | apparent Kd [1] | apparent Kd [2] | apparent Kd [3] | apparent Kd [4]
22 | AACACACAUGAGGAUCACCCAUGUAAAAUUUAGCAAGGAUAUGGGUGCCGUAAUCGGUUACCAGAAGGUGCCUCAC | – | – | 103 nM | 59.8 nM
23 | CGACCCUAAACGAAAUUAUGCAGUCAGGAUAUACAUGAGGAUCACCCAUGUGCGUACCAACUCGUGUAGAAGGGACUUUUAGGG | 24.7 nM | 84.6 nM | – | –
24 | GAUAGGACAGAGAAGGACAUAGCUAGAGAUACUAGCAUAUGAACCUUCACAUGAGGAUCACCCAUGUAGGAUAUCUGUCCUAUC | 3.51 nM | 3.96 nM | – | –
25 | UAAAAGUGAGGAUAUGCGAAGGCGUCUGAUAGACGAGGCUAGCAGAAGGCACAUGAGGAUCACCCAUGUGGGAU | 89.7 nM | 152 nM | – | –
26 | ACAUGAGGAUCACCCAUGUAUAGAAUUGAAUGUUAAGAUACGUAGGAUAUCGAGUUUAGUAUGAUCGAGAAGGACGAUCUGAUA | – | – | 19.8 nM | 13.6 nM
27 | GACUCGCGCACAGGAUAUCCACGUAGCGGACGUGGAGAAGGGUGACAUGAGGAUCACCCAUGUACGUGAGUCUAGAUCACUUCC | – | – | 40.2 nM | 22.8 nM
28 | AGAAAUUAGUGAGGAUAUGCUUAAAUUGUAGUUGCAGAAGGCACGGACCACAAGACAUGAGGAUCACCCAUGUGGUAUUUAGAU | 28.9 nM | 33 nM | – | –
29 | GUCGUGCAGCUUUGCUGUACGAGUACAUGAGGAUCACCCAUGUAGGAUAUGGUACGCUUUGCGUGCCAGAAGGACGUGCGUUGG | 48 nM | 134 nM | – | –
30 | ACAUGAGGAUCACCCAUGUUGAAUUAGGAUAUUUGACUGCACAUGAGGUUCUCCCAUGUUCAACCGGAGAAGGGAUUAAUAAUU | – | – | 318 nM | 132 nM
31 | UGAGACCUCACAGGAUAUGCUGGACUUUGUCCAGCAGAAGGGUGAAAACAUGAGGAUCACCCAUGUAUGGUCUCCAAAUUUAAG | – | – | 191 nM | 12.7 nM
32 | UUAUUAAGUGUGAGGAUAUGCUGGUCCUUGGAUCAGCAGAAGGCACAUGAGGAUCACCCAUGUACAAUAUAUUA | 38.5 nM | 251 nM | – | –
33 | AGUUUUGUACAUGAGGAUCACCCAUGUUAAUAUGUGGUAGUCAGAAGGCAUUGUUAGAGUUUAAAUGAGGAUAUGAAUAUUCAG | – | – | 72.8 nM | 33 nM
34 | GUGGCUAGUGCAGGAUAUUAGUGCGUGUAGUAUUGAGAAGGGCACAUGAGGAUCACCCAUGUGAUCAAUCACUGUUAAGGUCGC | 79.7 nM | 76.5 nM | – | –
35 | CUGGUGUGAGGAUAUCAAAGACCUCGGGAUAGUACCGAGGAUGAGAAGGCACAUGAGGAUCACCCAUGUAACAA | 21.2 nM | 35.4 nM | – | –
36 | GUCUUACAUGAGGAUCACCCAUGUGAGGAUAUAUGUGGUGUUGAGAAAUUGGUGUUGUAUAGAAGGCGCGUGAU | 25.5 nM | 24.8 nM | – | –
37 | GCCUUAUCGGUCAGGAUAUACACCCGUUAGUUGUUGUAGAAGGGACAUGAGGAUCACCCAUGUACAUUACAUUG | 22.8 nM | 60 nM | – | –
38 | GGGUCAACAUGAGGAUCACCCAUGUAGGAUAUCGCUAUUGUAAUCAUGAAACAUGAUUACAAUAGCGAGAAGGACAUAUGCAAA | 11.3 nM | 23.4 nM | – | –
39 | AAAAAAAAAAGUCAGGAUAUACAAAUUUUUACAUGAGGAUCACCCAUGUUAAAAAAAAAAAAAAAGUAGAAGGGACAAAAAAAAAA | – | – | 20.9 nM | 16.9 nM
40 | UUUAGUUUAGGAUAUGUAGACAUUAACAUGAGGAUCACCCAUGUAGAUCCUGAAUUGACUACAGAAGGAAGCAUUU | 248 nM | 446 nM | – | –
41 | AAAAUCAAGUCAGGAUAUCGUGCGGUUGGUCGUUACAUGAGGAUCACCCAUGUCUUCCGGUAGCUCGAGAAGGGACGUGAGCCC | – | – | 18.6 nM | 8.33 nM
42 | AAUAUAAGAGCUGGUAAUCUCAAAACAUGAGGAUCACCCAUGUAGGAUAUCAGCACGAUAAGUGCUGAGAAGGACAUCCAGCUC | 14.3 nM | 16.7 nM | – | –
